Measurements as given in ChEMBL document CHEMBL1154472, “Synthesis and anti-HIV-1 integrase activities of 3-aroyl-2,3-dihydro-1,1-dioxo-1,4,2-benzodithiazines” (Eur J Med Chem, 2009).

Assays:
[1] = target: T1, Human immunodeficiency virus type 1 integrase (Human immunodeficiency virus 1, UniProt Q7ZJM1, Y99S); assay: Inhibition of HIV1 integrase Y99S mutant strand transfer activity
[2] = target: T2, Human immunodeficiency virus type 1 integrase (Human immunodeficiency virus 1, UniProt Q7ZJM1, H114A); assay: Inhibition of HIV1 integrase H114A mutant 3'-end processing activity
T2 sequence (Q7ZJM1 entry or part of it H114A): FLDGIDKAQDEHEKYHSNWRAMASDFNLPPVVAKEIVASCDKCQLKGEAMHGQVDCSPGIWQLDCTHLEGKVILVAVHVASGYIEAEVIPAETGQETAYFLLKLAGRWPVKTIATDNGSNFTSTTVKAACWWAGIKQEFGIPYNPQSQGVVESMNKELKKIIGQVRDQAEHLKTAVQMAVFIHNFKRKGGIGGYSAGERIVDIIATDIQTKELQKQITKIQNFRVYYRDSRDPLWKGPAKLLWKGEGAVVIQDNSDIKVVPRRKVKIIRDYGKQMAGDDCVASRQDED

[3] = target: T3, Human immunodeficiency virus type 1 integrase (Human immunodeficiency virus 1, UniProt Q7ZJM1); assay: Inhibition of HIV1 integrase 3'-end processing activity
T3 sequence (Q7ZJM1 whole entry): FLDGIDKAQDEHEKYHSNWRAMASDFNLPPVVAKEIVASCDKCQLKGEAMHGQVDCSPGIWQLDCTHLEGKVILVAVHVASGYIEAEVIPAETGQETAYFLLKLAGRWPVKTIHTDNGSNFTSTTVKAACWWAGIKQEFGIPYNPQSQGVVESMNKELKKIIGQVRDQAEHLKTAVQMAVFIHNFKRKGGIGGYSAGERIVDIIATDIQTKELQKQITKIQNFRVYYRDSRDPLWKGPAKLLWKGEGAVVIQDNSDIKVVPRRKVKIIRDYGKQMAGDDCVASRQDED
Summary of the method: (§1)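 Wild-type HIV-1 IN, expressed in E. coli BL21(DE3)pLysS after 1 mM IPTG induction, was preincubated at 200 nM final with inhibitor at 30 °C for 30 min. The buffer held 50 mM NaCl, HEPES pH 7.5, 10% glycerol, 7.5 mM MnCl2, 0.1 mg/ml BSA, 10 mM 2-mercaptoethanol, 10% DMSO and 25 mM MOPS pH 7.2. IC50 was taken from the reaction.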

[4] = target: T1, Human immunodeficiency virus type 1 integrase; assay: Inhibition of HIV1 integrase Y99S mutant 3'-end processing activity
[5] = target: T2, Human immunodeficiency virus type 1 integrase; assay: Inhibition of HIV1 integrase H114A mutant strand transfer activity
[6] = target: T3, Human immunodeficiency virus type 1 integrase; assay: Inhibition of HIV1 integrase strand transfer activity; summary of the method: as §1
[7] = target: T3, Human immunodeficiency virus type 1 integrase; assay: Inhibition of HIV1 integrase strand transfer activity in presence of magnesium
Summary of the method: (§2)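 Wild-type HIV-1 IN (200 nM final), expressed in E. coli BL21(DE3)pLysS, was preincubated with inhibitor for 30 min at 30 °C in HEPES/MOPS buffer containing glycerol, BSA and 10% DMSO, with Mg2+ as the cofactor. IC50 was derived.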

[8] = target: T3, Human immunodeficiency virus type 1 integrase; assay: Inhibition of HIV1 integrase 3'-end processing activity in presence of magnesium; summary of the method: as §2

T1 sequence (Q7ZJM1 entry or part of it Y99S): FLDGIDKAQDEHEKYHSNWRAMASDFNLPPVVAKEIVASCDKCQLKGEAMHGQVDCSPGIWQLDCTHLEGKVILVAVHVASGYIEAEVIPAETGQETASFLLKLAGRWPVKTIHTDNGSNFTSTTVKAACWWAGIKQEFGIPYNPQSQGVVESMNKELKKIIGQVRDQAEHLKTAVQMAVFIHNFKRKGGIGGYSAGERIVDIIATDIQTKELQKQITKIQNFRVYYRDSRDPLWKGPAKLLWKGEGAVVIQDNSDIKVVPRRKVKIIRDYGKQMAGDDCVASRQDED

SMILES | IC50 [1] [µM] | IC50 [2] [µM] | IC50 [3] [µM] | IC50 [4] [µM] | IC50 [5] [µM] | IC50 [6] [µM] | IC50 [7] [µM] | IC50 [8] [µM]
Cc1cc2c(cc1Cl)SC(C(=O)c1ccccc1)NS2(=O)=O (centres undefined) | 18 | 15 | 7 | 90 | 9 | 5 | 27 | 60
Cc1cc2c(cc1Cl)SC(C(=O)c1ccccc1)=NS2(=O)=O | 18 | 15 | 12 | 90 | 9 | 12 |  | 
Cc1cc(Cl)cc2c1S(=O)(=O)NC(C(=O)c1ccc(Cl)cc1)S2 (centres undefined) |  |  | 23 |  |  | 14 |  | 
O=C(c1ccc(Cl)cc1)C1NS(=O)(=O)c2ccc(Cl)cc2S1 (centres undefined) | 20 | 20 | 8 | 100 | 18 | 4 | 25 | 51
Cc1cc(Cl)cc2c1S(=O)(=O)NC(C(=O)c1ccc(Cl)c(Cl)c1)S2 (centres undefined) |  |  | 20 |  |  | 14 |  | 
Cc1cc(Cl)cc2c1S(=O)(=O)NC(C(=O)c1ccc3ccccc3c1)S2 (centres undefined) | 23 | 33 | 9 | 70 | 23 | 6 | 51 | 83
Cc1cc(Cl)cc2c1S(=O)(=O)N=C(C(=O)c1ccc(Cl)cc1)S2 |  |  | 22 |  |  | 25 |  | 
Cc1cc(Cl)cc2c1S(=O)(=O)N=C(C(=O)c1ccc(Cl)c(Cl)c1)S2 |  |  | 17 |  |  | 25 |  | 
COc1ccc(C(=O)C2NS(=O)(=O)c3cc(C)c(Cl)cc3S2)cc1 (centres undefined) |  |  | 38 |  |  | 17 |  | 
O=C(c1ccc(Cl)c(Cl)c1)C1NS(=O)(=O)c2ccc(Cl)cc2S1 (centres undefined) | 20 | 18 | 9 | 90 | 18 | 5 | 25 | 58
Cc1cc2c(cc1Cl)SC(C(=O)c1ccc(Cl)c(Cl)c1)NS2(=O)=O (centres undefined) |  |  | 20 |  |  | 10 |  | 
Cc1cc2c(cc1Cl)SC(C(=O)c1ccc(Cl)cc1)=NS2(=O)=O | 20 | 18 | 30 | 90 | 16 | 65 |  | 
Cc1cc2c(cc1Cl)SC(C(=O)c1cccc([N+](=O)[O-])c1)=NS2(=O)=O |  |  | 57 |  |  | 50 |  | 
Cc1cc2c(cc1Cl)SC(C(=O)c1ccc(Cl)c(Cl)c1)=NS2(=O)=O |  |  | 15 |  |  | 7 |  | 
Cc1cc2c(cc1Cl)SC(C(=O)c1ccc3ccccc3c1)=NS2(=O)=O |  |  | 28 |  |  | 3 |  | 
Cc1cc2c(cc1Cl)SC(C(=O)c1ccc(Br)cc1)NS2(=O)=O (centres undefined) |  |  | 4 |  |  | 3 |  | 
Cc1cc2c(cc1Cl)SC(C(=O)c1cccc([N+](=O)[O-])c1)NS2(=O)=O (centres undefined) |  |  | 32 |  |  | 28 |  | 
Cc1cc(Cl)cc2c1S(=O)(=O)N=C(C(=O)c1ccc3ccccc3c1)S2 | 23 | 33 | 22 | 70 | 23 | 7 |  | 
O=C(C1=NS(=O)(=O)c2ccc(Cl)cc2S1)c1ccc(Cl)c(Cl)c1 | 20 | 18 | 61.2 | 90 | 18 | 124 |  | 
O=C(C1=NS(=O)(=O)c2ccc(Cl)cc2S1)c1ccc2ccccc2c1 | 15 | 9 | 8 | 100 | 15 | 8 |  | 
COc1ccc(C(=O)C2=NS(=O)(=O)c3cc(C)c(Cl)cc3S2)cc1 |  |  | 30 |  |  | 33 |  | 
O=C(c1ccc2ccccc2c1)C1NS(=O)(=O)c2ccc(Cl)cc2S1 (centres undefined) | 15 | 9 | 8 | 100 | 15 | 3 | 28 | 55
O=C(c1ccc(Cl)c(Cl)c1)C1NS(=O)(=O)c2ccccc2S1 (centres undefined) |  |  | 22 |  |  | 15 |  | 
Cc1cc2c(cc1Cl)SC(C(=O)c1ccc(Cl)cc1)NS2(=O)=O (centres undefined) | 20 | 18 | 6 | 90 | 16 | 4 | 40 | 63
Cc1cc2c(cc1Cl)SC(C(=O)c1ccc3ccccc3c1)NS2(=O)=O (centres undefined) |  |  | 57 |  |  | 30 |  | 
O=C(C1=NS(=O)(=O)c2ccc(Cl)cc2S1)c1ccc(Cl)cc1 | 20 | 20 | 100 | 100 | 18 | 90 |  | 
Cc1cc2c(cc1Cl)SC(C(=O)c1ccc(Br)cc1)=NS2(=O)=O |  |  | 30 |  |  | 30 |  | 
